Results on ten compounds are retold here after ChEMBL document CHEMBL1136172, “Pyrrolo[2,3-h]quinolinones: synthesis and photochemotherapic activity” (Bioorg Med Chem Lett, 2003).

A value given as a limit tells only on which side of the number the result lay.

Format in all cases: functional, cell-based
Holding throughout (conditions): HT-1080, light or radiation study

Experiment [1] deals with HT-1080. In words: Inhibition of cell growth after irradiation at UVA dose of 6.5 J/cmE-2 in HT1080 human fibrosarcoma cell line. In short, it runs like this:
(§1)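 HT-1080 cells from exponential culture seeded at 5×10⁴ cells/mL in DMEM with 10% FBS and penicillin/streptomycin, and allowed to adhere 18 h. Drug was dissolved in DMSO, diluted in HBSS pH 7.2 and incubated 30 min at 37 °C, 5% CO2. Cells were irradiated with lamps emitting mainly at 365 nm, then given medium for 72 h. Read-out was MTT versus untreated controls, with IC50 by linear regression from three experiments.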

The test system of experiment [2] is HT-1080. In words: Inhibition of cell growth after irradiation at UVA dose of 3.2 J/cmE-2 in HT1080 human fibrosarcoma cell line. In short, it runs like this:
as §1

The test system of experiment [3] is HT-1080. The experiment is described as follows: Inhibition of cell growth after irradiation at UVA dose of 2.6 J/cmE-2 in HT1080 human fibrosarcoma cell line. Summed up:
as §1

Turning to `Cc1cc2c(n1Cc1ccccc1)CCc1cc(C(=O)c3ccccc3)c(O)nc1-2`, the IC50 (usually the concentration that inhibits the measured activity by half) in experiment [1] stood at 1.9 µM; in experiment [2] it was 9 µM; in experiment [3] it was 14.7 µM.
Take `COc1c2occc2cc2ccc(=O)oc12` [METHOXSALEN]: the values for the IC50 in experiment [1], in experiment [2] and in experiment [3] were 1.5 µM, 2.1 µM and 7.8 µM, respectively.
Consider `COc1c2ccoc2cc2oc(=O)ccc12` [BERGAPTEN], for which the results for the IC50 in experiment [1], in experiment [2] and in experiment [3] were 0.9 µM, 1.8 µM and 8.5 µM, respectively.
Taken in the same sequence, the figures for `Cc1cc2c(n1-c1ccccc1)CCc1cc(S(=O)(=O)c3ccccc3)c(O)nc1-2` were 0.4 µM, 2.3 µM and 3.6 µM.
Taken in the same sequence, the figures for `Cc1cc2c(n1C)CCc1cc(S(=O)(=O)c3ccccc3)c(O)nc1-2` were 16.4 µM, above 20 µM and above 20 µM.
For the compound `O=c1ccc2ccc3occc3c2o1` [ANGELICIN], the IC50 in experiment [1] is 2.5 µM; in experiment [2], 2.6 µM; in experiment [3], 15.7 µM.
Taken in the same sequence, the figures for `Cc1cc2c(n1-c1ccccc1)CCc1cc(C#N)c(O)nc1-2` were 11.1 µM, 13.1 µM and above 20 µM.
For `Cc1cc2c(n1Cc1ccccc1)CCc1cc(S(=O)(=O)c3ccccc3)c(O)nc1-2`, the results for the IC50 in experiment [1], in experiment [2] and in experiment [3] were 1.8 µM, 15.1 µM and above 20 µM, respectively.
Take `Cc1cc2c(n1C)CCc1cc(C(=O)c3ccccc3)c(O)nc1-2`: the IC50 in experiment [1], in experiment [2] and in experiment [3] was above 20 µM in each case.
Consider `Cc1cc2c(n1-c1ccccc1)CCc1cc(C(=O)c3ccccc3)c(O)nc1-2`, for which the results for the IC50 in experiment [1], in experiment [2] and in experiment [3] were 1.7 µM, 4.6 µM and 6.6 µM, respectively.
